# According to ChEMBL document CHEMBL1147025, “Synthesis of fluorescently tagged isoprenoid bisphosphonates that inhibit protein geranylgeranylation” (Bioorg Med Chem, 2007):
# Activity calls are given as the source filed them. No cut-off for these calls is given here.
# Legend:
# Conditions in all cases: Homo sapiens
# [1] = system: K562; test: Inhibition of DNA synthesis in K562 cells assessed as [3H]thymidine incorporation after 24 hrs; type: functional, cell-based
# Procedure, shortened: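 K562 cells grown at 37 °C, 5% CO2 in RPMI-1640 with 10% heat-inactivated FBS. Cells at 2 × 10^5 per 200 µL exposed to bisphosphonates (diluted in water) for 24 h, pulsed with [3H]thymidine (0.04 µCi/well) for the last 2 h. Incorporation into DNA measured by liquid scintillation counting; IC50 for 24 h exposure.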
# [2] = system: K562; test: Inhibition of GGPTase1 in K562 cells assessed as Rap1a geranylgeranylation after 24 hrs; type: cell-based
# Procedure, shortened: (§1)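 K562 cells (5 × 10^6 per 5 mL; RPMI-1640, 10% heat-inactivated FBS, 37 °C, 5% CO2) treated 24 h with bisphosphonates diluted in water. Untreated cells served as negative control and 10 µM lovastatin as positive prenylation control. Western blotting used pan-Ras antibody (farnesylation), Rab6 antibody (GGPTase II), and an antibody recognising only unmodified Rap1a (GGPTase I).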
# [3] = system: K562; test: Inhibition of GGPTase2 in K562 cells assessed as Rab6 geranylgeranylation after 24 hrs; type: cell-based; procedure, shortened: as §1
# [4] = system: K562; test: Inhibition of Ras farnesylation in K562 cells by Western blot analysis after 24 hrs; type: functional, cell-based; procedure, shortened: as §1
IC50 [1] [µM],Structure (SMILES),Activity [2],Activity [3],Activity [4]
> 100,C/C(=C\CC(P(=O)(O)O)P(=O)(O)O)CC/C=C(\C)CNc1ccccc1C(=O)O,inactive,inactive,inactive
> 100,CC(C)=CCC/C(C)=C/CC(C/C=C(\C)CC/C=C(\C)CNc1ccccc1C(=O)O)(P(=O)(O)O)P(=O)(O)O,Active,Active,inactive
> 100,CC(C)=CCC/C(C)=C/CC(C/C=C(\C)CNc1ccccc1C(=O)O)(P(=O)(O)O)P(=O)(O)O,Active,Active,inactive
